Data taken from publication PMC8859983 (Biomaterials science, 2020).
“Also recorded” adds a separate entry of the source.

Legend:
HUVEC cells = experiment: MTT cell cytotoxicity assay; type: cell-based, human; settings: 10 μM to 100 μM, 48 h, Fig. S2
Outline: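 HUVEC seeded at 4×10³–5×10³ cells/well and incubated 12 h. Then exposed to test compound at 10–100 μM for 48 h. MTT (5 mg mL⁻¹ stock in PBS) added for 4 h, formazan dissolved in DMSO, absorbance read at 490 nm.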

[1] = target: T1, recombinant human MT1-MMP (Homo sapiens, UniProt P50281); experiment: Enzyme kinetics of fluorogenic probes, FRET peptide cleavage assay; type: biochemical; settings: for kcat/Km: specificity constant, 15 nM refolded MT1-MMP, 37 °C, pH 8.0, mean ± SD
Outline: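 Refolded His-tagged human MT1-MMP catalytic/hinge construct (E. coli), 15 nM, with 0.5–4.5 μM FRET probes at 37 °C. Initial cleavage rates measured over 28 s. Km and Vmax from Michaelis–Menten fit; kcat = Vmax/[enzyme]. Mean ± SD.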

HT-1080 tumor [2] = experiment: Ex vivo tumor imaging and biodistribution after intravenous injection; type: in vivo, BALB/c nude mice; settings: for fluorescence intensity / accumulation in the tumors: tumor cryosections 4.5 h post injection, n = 3 per group
Outline: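 BALB/c nude mice (4 weeks old) given 1×10⁶ HT-1080 cells in PBS subcutaneously, right flank. At tumor volume ~0.5–1 cm³, four groups (n = 3) received 50 nmol probe by tail-vein injection. Tumors harvested 4.5 h later, cryosectioned, stained with DiI (membrane) and DAPI (nuclei), and examined by fluorescence microscopy.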

HT-1080 cells = experiment: Cell uptake / cell imaging of probes; type: cell-based, human; settings: for cell uptake: 5 μM probe, 2 h at 37 °C, FAM fluorescence, confocal imaging
Outline: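 HT-1080 cells in RPMI 1640 with 10% FBS, penicillin and streptomycin at 37 °C, 5% CO₂. Seeded on glass-bottom dishes overnight, then fresh medium. Incubated with 5 μM probe for 2 h at 37 °C, ± 5 μM GM6001. Washed three times with PBS, fixed 10 min in 4% paraformaldehyde, DAPI-stained, then imaged for FAM fluorescence.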

HT-1080 tumor [3] = experiment: Optical in vivo imaging after intratumoral injection; parameters: species or system BALB/c nude mice; settings: 50 nmol intratumoral, IVIS; for fluorescence in the tumor site: 0.5–6 h post injection
Outline: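 Subcutaneous HT-1080 xenografts in nude mice; four groups (n = 3) with similar tumor size. Probe or control given intratumorally at 50 nmol. IVIS imaging of FAM (Ex/Em 492/518 nm) at 0.5, 1, 2, 4.5 and 6 h under 2.5% isoflurane in oxygen (1.5 L min⁻¹). Radiant efficiency quantified at tumor site.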

recombinant MT1-MMP = experiment: Fluorescence activation; type: biochemical, human; settings: for activation efficiency by MT1-MMP / selectivity for MT1-MMP compared with MMP-2: 1 μM probe; for activation efficiency by MT1-MMP: 15 nM MT1-MMP, 7 min incubation at 37 °C; for selectivity for MT1-MMP compared with MMP-2: 15 nM enzyme, 37 °C
Outline: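 Catalysis velocity: FRET probes at 1 μM incubated with 15 nM refolded recombinant MT1-MMP for 7 min at 37 °C. Fluorescence from substrate hydrolysis recorded at the set time.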

[4] = target: T1, recombinant human MT1-MMP; experiment: Effect of binding peptide on catalysis of P-1 by MT1-MMP; type: biochemical; settings: binding peptide 0.47 μM to 640 μM, pre-incubated with MT1-MMP
Outline: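 His-tagged human MT1-MMP catalytic plus hinge domains (Tyr112–Ile318) expressed in E. coli BL21(DE3)pLysS. Purified on Ni-NTA in urea and refolded by gradient dialysis. Enzyme pre-incubated with binding peptide (0.47–640 μM) before cleavage of FRET peptide substrate. Ex 328/Em 393 nm.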

Substance: (FAM)-PLGLK-(Dabcyl)-AR-(PEG)12-HWKHLHNTKTFL [Probe P-7]
- cytotoxicity (HUVEC cells): low toxicity
- Km value compared with P-5 ([1]; MT1-MMP, Table S1): much higher Km value of P-7 than P-5
- kcat value compared with P-5 ([1]; MT1-MMP, Table S1): higher kcat value than P-5
- location of the activated probe in frozen tissue slices (HT-1080 tumor [2]; 50 nmol i.v., 4.5 h post injection): located in the cytosol
- fluorescence intensity / accumulation in the tumors (HT-1080 tumor [2]; 50 nmol i.v.): strongest fluorescence intensity
- organs in which the probe was activated (biodistribution) (HT-1080 tumor [2]; 50 nmol, tail vein injection, FAM fluorescence, Fig. S3): predominantly in the tumor, liver, and kidney
- cell uptake (HT-1080 cells): much higher cell uptake compared with the control cells MCF-7; also recorded: much higher cell uptake compared with P-8 and P-9
- cell uptake in the presence of MMP inhibitor GM6001 (HT-1080 cells; HT-1080, 5 μM probe, GM6001 5 μM): decreased
- time to maximum fluorescent intensity at tumor (HT-1080 tumor [3]; Ex/Em 492/518 nm, n = 3 per group): about 1 h

Substance: (FAM)-PLGLK-(Dabcyl)-AR-HWKHLHNTKTFL [Probe P-9]
- cell uptake (HT-1080 cells): higher cell uptake than P-8
- fluorescence in the tumor site (HT-1080 tumor [3]): hardly detected
- activation efficiency by MT1-MMP (recombinant MT1-MMP): lower activation efficiency than P-7; also recorded: lower activation efficiency by MT1-MMP than P-8
- selectivity for MT1-MMP compared with MMP-2 (recombinant MT1-MMP): higher selectivity for MT1-MMP compared with MMP-2
- substrate inhibition of MT1-MMP (recombinant MT1-MMP; data not included): induced the substrate inhibition of MT1-MMP at higher concentrations

Substance: (FAM)-PLGLK-(Dabcyl)-AR-NH2 [Probe P-8]
- fluorescence intensity / accumulation in the tumors (HT-1080 tumor [2]; 50 nmol i.v.): weaker fluorescence intensities
- fluorescence in the tumor site (HT-1080 tumor [3]): hardly detected
- activation efficiency by MT1-MMP (recombinant MT1-MMP): lower activation efficiency than P-7
- selectivity for MT1-MMP compared with MMP-2 (recombinant MT1-MMP): higher selectivity for MT1-MMP compared with MMP-2
- substrate inhibition of MT1-MMP (recombinant MT1-MMP; data not included): induced the substrate inhibition of MT1-MMP at higher concentrations

Substance: (Mca)-PLGL-(Dpa)-AR-(PEG)6-HWKHLHNTKTFL [Probe P-4]
- kcat/Km [1]: 4420 ± 370 M⁻¹ s⁻¹

Substance: (Mca)-PLGL-(Dpa)-AR-(PEG)12-HWKHLHNTKTFL [Probe P-5]
- fold decreased Km value compared with control probe P-1 ([1]; MT1-MMP): 5.4 fold
- fold enhanced hydrolysis rate (kcat) compared with control probe P-1 ([1]; MT1-MMP): 2.5 fold
- fold specificity (kcat/Km) to MT1-MMP compared with control probe P-1 ([1]; MT1-MMP): ~14 fold
- kcat/Km [1]: 6150 ± 440 M⁻¹ s⁻¹
- selectivity for MT1-MMP compared with MMP-2 (recombinant MT1-MMP): significantly higher activation folds when incubated with MT1-MMP than with MMP-2

Substance: (Mca)-PLGL-(Dpa)-AR-(PEG)24-HWKHLHNTKTFL [Probe P-6]
- kcat/Km [1]: 1110 ± 90 M⁻¹ s⁻¹

Substance: (Mca)-PLGL-(Dpa)-AR-HWKHLHNTKTFL [Probe P-2]
- probe concentration above which substrate inhibition of MT1-MMP was induced (recombinant MT1-MMP; data not included): higher than 1.5 μM

Substance: (Mca)-PLGL-(Dpa)-AR-NH2 [Probe P-1, reference compound]
- kcat/Km [1]: 450 ± 30 M⁻¹ s⁻¹

Substance: HWKHLHNTKTFL [MT1-AF7p]
- effect on the catalysis of P-1 by the recombinant MT1-MMP [4]: had no effect
